According to ChEMBL document CHEMBL5661979, “Pharmacological inhibition of BMK1 suppresses tumor growth through promyelocytic leukemia protein” (Cancer Cell, 2010):

Legend:
[1] = target: Ribosomal protein S6 kinase alpha-5 (Homo sapiens, UniProt O75582); test: Inhibition of MSK1 in human HeLa cells lysate pre incubated for 15 mins followed by ATP acyl phosphate probe addition and measured after 10 mins by LC-MS/MS analysis; type: subcellular
[2] = target: Phosphatidylinositol 4-phosphate 3-kinase C2 domain-containing subunit beta (Homo sapiens, UniProt O00750); test: Inhibition of PIK3C2B in human HeLa cells lysate pre incubated for 15 mins followed by ATP acyl phosphate probe addition and measured after 10 mins by LC-MS/MS analysis; type: subcellular
[3] = target: Phosphatidylinositol 5-phosphate 4-kinase type-2 beta (Homo sapiens, UniProt P78356); test: Inhibition of PIP5K2B in human HeLa cells lysate pre incubated for 15 mins followed by ATP acyl phosphate probe addition and measured after 10 mins by LC-MS/MS analysis; type: subcellular
[4] = target: Phosphatidylinositol 4-kinase beta (Homo sapiens, UniProt Q9UBF8); test: Inhibition of PIK4CB in human HeLa cells lysate pre incubated for 15 mins followed by ADP acyl phosphate probe addition and measured after 10 mins by LC-MS/MS analysis; type: subcellular
[5] = target: Serine/threonine-protein kinase 10 (Homo sapiens, UniProt O94804); test: Inhibition of LOK in human HeLa cells lysate pre incubated for 15 mins followed by ADP acyl phosphate probe addition and measured after 10 mins by LC-MS/MS analysis; type: subcellular
[6] = Inhibition of MSK1/2 in human HeLa cells lysate pre incubated for 15 mins followed by ADP acyl phosphate probe addition and measured after 10 mins by LC-MS/MS analysis; type: subcellular
[7] = target: T1, Phosphatidylinositol 5-phosphate 4-kinase type-2 alpha (Homo sapiens, UniProt P48426); test: Inhibition of PIP5K2A LIP1 site in human HeLa cells lysate pre incubated for 15 mins followed by ADP acyl phosphate probe addition and measured after 10 mins by LC-MS/MS analysis; type: subcellular
T1 sequence (P48426 whole entry): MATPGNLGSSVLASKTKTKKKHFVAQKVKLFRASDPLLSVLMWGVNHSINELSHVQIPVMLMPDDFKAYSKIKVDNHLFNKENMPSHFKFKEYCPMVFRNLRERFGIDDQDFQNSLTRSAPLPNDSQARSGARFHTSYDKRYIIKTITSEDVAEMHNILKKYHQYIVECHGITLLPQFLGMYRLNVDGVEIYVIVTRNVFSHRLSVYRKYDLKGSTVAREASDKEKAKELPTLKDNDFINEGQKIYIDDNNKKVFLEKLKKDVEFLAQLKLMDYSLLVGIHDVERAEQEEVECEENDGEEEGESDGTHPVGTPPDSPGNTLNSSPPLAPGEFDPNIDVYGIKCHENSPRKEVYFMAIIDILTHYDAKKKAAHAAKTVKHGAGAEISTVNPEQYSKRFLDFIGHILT

[8] = target: Serine/threonine-protein kinase ULK2 (Homo sapiens, UniProt Q8IYT8); test: Inhibition of ULK2 in human HeLa cells lysate pre incubated for 15 mins followed by ADP acyl phosphate probe addition and measured after 10 mins by LC-MS/MS analysis; type: subcellular
[9] = target: Serine/threonine-protein kinase PLK1 (Homo sapiens, UniProt P53350); test: Inhibition of PLK1 splice variant in human HeLa cells lysate at 50 uM pre incubated for 15 mins followed by ADP acyl phosphate probe addition and measured after 10 mins by LC-MS/MS analysis relative to control; type: subcellular; settings: time 25.0 min
[10] = target: T2, Dual specificity mitogen-activated protein kinase kinase 6 (Homo sapiens) (UniProt P52564); test: Inhibition of MAP2K6 in human HeLa cells lysate at 50 uM pre incubated for 15 mins followed by ADP acyl phosphate probe addition and measured after 10 mins by LC-MS/MS analysis relative to control; type: subcellular; settings: time 25.0 min
T2 sequence (whole entry): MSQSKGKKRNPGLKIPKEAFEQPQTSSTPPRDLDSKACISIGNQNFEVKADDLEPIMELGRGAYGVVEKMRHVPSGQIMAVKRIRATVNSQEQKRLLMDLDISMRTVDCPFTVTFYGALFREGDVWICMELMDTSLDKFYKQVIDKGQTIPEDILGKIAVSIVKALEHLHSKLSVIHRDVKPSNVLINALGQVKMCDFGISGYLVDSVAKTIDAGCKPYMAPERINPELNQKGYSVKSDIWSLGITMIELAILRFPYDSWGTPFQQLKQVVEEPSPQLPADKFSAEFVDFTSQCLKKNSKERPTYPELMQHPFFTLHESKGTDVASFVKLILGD

[11] = target: Ribosomal protein S6 kinase alpha-1 (Homo sapiens, UniProt Q15418); test: Inhibition of RSK1 domain 2 K2 site in human HeLa cells lysate at 10 uM pre incubated for 15 mins followed by ADP acyl phosphate probe addition and measured after 10 mins by LC-MS/MS analysis relative to control; type: subcellular; settings: time 25.0 min
[12] = target: DNA-dependent protein kinase catalytic subunit (Homo sapiens, UniProt P78527); test: Inhibition of PRKDC in human HeLa cells lysate at 10 uM pre incubated for 15 mins followed by ADP acyl phosphate probe addition and measured after 10 mins by LC-MS/MS analysis relative to control; type: subcellular; settings: time 25.0 min
[13] = target: Calcium/calmodulin-dependent protein kinase type II subunit delta (Homo sapiens, UniProt Q13557); test: Inhibition of CamK2d in human HeLa cells lysate at 2 uM pre incubated for 15 mins followed by ADP acyl phosphate probe addition and measured after 10 mins by LC-MS/MS analysis relative to control; type: subcellular; settings: time 25.0 min
[14] = target: Serine/threonine-protein kinase LATS2 (Homo sapiens) (UniProt Q9NRM7); test: Inhibition of LATS2 in human HeLa cells lysate at 2 uM pre incubated for 15 mins followed by ADP acyl phosphate probe addition and measured after 10 mins by LC-MS/MS analysis relative to control; type: subcellular; settings: time 25.0 min
[15] = Inhibition of SRPK1/2 in human HeLa cells lysate at 2 uM pre incubated for 15 mins followed by ADP acyl phosphate probe addition and measured after 10 mins by LC-MS/MS analysis relative to control; settings: 25 min, condition cancer
[16] = Inhibition of MSK1/2 domain 1 in human HeLa cells lysate at 10 uM pre incubated for 15 mins followed by ATP acyl phosphate probe addition and measured after 10 mins by LC-MS/MS analysis relative to control; settings: 25 min, condition cancer
[17] = target: Ribosomal protein S6 kinase alpha-3 (Homo sapiens, UniProt P51812); test: Inhibition of RSK2 domain 2 in human HeLa cells lysate at 2 uM pre incubated for 15 mins followed by ATP acyl phosphate probe addition and measured after 10 mins by LC-MS/MS analysis relative to control; type: subcellular; settings: time 25.0 min
[18] = target: Cyclin-dependent kinase 2 (Homo sapiens, UniProt P24941); test: Inhibition of CDK2 K1 site in human HeLa cells lysate at 2 uM pre incubated for 15 mins followed by ATP acyl phosphate probe addition and measured after 10 mins by LC-MS/MS analysis relative to control; type: subcellular; settings: time 25.0 min
In short: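 KiNativ profiling in HeLa lysate (5 mg/mL total protein). Lysate incubated 15 min with inhibitor at 50, 10, 2, 0.8 or 0 μM. ATP or ADP acylphosphate probe then added (5 μM final) and reacted 10 min. Reaction stopped with urea and analysed by targeted MS, using up to four fragment ions per kinase peptide-probe conjugate. % inhibition taken against untreated lysate. Run in duplicate.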

Sequence of Ribosomal protein S6 kinase alpha-1 (Q15418 whole entry, the tested form may be a part): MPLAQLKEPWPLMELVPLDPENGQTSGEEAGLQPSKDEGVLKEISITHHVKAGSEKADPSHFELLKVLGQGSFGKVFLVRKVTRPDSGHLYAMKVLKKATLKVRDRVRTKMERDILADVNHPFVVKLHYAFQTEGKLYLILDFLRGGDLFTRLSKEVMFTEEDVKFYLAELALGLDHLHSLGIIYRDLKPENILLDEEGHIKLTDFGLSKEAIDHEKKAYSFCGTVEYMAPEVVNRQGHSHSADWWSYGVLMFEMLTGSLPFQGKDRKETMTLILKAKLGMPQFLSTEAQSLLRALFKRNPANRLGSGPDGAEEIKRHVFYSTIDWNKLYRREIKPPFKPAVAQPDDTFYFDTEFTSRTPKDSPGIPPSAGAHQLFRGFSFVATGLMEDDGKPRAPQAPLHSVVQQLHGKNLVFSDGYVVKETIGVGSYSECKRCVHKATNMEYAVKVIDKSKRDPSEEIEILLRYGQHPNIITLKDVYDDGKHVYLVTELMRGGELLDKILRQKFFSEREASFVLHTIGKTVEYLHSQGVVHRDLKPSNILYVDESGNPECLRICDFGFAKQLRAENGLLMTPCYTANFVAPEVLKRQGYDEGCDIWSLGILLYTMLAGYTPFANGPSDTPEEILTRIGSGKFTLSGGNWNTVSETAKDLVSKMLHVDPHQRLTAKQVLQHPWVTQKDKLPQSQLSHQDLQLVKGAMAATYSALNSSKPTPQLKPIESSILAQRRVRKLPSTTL
Sequence of Serine/threonine-protein kinase PLK1 (P53350 whole entry, canonical isoform): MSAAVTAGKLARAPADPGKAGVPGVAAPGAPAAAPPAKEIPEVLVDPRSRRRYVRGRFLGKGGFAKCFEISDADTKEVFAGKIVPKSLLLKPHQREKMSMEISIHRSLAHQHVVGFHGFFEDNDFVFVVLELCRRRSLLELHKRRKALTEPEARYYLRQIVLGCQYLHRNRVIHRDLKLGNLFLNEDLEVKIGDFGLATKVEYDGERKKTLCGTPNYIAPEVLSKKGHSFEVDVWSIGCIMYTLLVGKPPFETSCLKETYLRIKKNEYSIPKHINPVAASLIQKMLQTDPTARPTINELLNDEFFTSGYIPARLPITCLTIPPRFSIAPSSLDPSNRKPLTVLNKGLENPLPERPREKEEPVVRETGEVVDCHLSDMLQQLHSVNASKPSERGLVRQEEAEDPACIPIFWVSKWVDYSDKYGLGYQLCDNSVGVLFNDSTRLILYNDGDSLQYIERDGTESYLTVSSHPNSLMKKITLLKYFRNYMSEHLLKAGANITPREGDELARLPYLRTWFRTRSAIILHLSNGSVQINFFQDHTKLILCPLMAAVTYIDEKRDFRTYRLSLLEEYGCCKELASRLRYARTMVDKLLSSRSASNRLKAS
Sequence of Ribosomal protein S6 kinase alpha-3 (P51812 whole entry, the tested form may be a part): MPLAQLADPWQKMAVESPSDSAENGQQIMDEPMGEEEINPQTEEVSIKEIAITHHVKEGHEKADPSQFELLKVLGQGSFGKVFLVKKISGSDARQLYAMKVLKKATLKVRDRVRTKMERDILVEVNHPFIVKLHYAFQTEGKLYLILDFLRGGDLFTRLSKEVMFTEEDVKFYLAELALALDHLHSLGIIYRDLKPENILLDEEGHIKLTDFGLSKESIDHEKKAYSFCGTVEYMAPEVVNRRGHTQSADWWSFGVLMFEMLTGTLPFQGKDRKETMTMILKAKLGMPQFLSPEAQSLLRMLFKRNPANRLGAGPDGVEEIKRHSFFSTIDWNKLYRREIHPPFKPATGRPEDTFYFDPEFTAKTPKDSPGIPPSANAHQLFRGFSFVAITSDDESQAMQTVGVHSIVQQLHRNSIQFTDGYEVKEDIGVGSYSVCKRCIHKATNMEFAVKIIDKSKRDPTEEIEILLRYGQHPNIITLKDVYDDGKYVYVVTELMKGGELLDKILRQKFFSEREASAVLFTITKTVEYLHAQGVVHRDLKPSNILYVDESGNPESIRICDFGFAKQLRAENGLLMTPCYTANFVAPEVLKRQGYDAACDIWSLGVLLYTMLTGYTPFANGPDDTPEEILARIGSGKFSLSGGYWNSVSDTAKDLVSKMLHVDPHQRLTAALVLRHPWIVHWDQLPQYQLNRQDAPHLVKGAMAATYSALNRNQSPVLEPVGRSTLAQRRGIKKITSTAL
Sequence of Ribosomal protein S6 kinase alpha-5 (O75582 whole entry, the tested form may be a part): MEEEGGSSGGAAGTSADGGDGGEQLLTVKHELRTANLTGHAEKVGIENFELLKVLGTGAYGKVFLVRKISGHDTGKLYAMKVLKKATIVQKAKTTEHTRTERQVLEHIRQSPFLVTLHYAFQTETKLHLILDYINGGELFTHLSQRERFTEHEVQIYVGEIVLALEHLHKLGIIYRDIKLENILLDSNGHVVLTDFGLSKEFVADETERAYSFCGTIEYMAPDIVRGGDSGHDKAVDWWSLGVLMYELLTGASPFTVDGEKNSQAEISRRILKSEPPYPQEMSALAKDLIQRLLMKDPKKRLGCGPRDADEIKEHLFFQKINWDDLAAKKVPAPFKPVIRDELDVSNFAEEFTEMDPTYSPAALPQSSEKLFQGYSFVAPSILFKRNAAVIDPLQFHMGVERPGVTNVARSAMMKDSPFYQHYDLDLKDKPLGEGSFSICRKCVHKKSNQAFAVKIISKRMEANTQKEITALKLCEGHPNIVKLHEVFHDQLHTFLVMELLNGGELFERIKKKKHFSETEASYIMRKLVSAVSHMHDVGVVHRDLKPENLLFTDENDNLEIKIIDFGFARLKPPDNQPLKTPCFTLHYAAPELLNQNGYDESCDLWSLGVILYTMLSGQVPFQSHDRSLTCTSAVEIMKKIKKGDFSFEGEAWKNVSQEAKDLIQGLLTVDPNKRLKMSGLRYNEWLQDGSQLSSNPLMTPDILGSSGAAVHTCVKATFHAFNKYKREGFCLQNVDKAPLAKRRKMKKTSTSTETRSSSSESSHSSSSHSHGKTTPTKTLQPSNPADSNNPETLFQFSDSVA
Sequence of Serine/threonine-protein kinase ULK2 (Q8IYT8 whole entry, canonical isoform): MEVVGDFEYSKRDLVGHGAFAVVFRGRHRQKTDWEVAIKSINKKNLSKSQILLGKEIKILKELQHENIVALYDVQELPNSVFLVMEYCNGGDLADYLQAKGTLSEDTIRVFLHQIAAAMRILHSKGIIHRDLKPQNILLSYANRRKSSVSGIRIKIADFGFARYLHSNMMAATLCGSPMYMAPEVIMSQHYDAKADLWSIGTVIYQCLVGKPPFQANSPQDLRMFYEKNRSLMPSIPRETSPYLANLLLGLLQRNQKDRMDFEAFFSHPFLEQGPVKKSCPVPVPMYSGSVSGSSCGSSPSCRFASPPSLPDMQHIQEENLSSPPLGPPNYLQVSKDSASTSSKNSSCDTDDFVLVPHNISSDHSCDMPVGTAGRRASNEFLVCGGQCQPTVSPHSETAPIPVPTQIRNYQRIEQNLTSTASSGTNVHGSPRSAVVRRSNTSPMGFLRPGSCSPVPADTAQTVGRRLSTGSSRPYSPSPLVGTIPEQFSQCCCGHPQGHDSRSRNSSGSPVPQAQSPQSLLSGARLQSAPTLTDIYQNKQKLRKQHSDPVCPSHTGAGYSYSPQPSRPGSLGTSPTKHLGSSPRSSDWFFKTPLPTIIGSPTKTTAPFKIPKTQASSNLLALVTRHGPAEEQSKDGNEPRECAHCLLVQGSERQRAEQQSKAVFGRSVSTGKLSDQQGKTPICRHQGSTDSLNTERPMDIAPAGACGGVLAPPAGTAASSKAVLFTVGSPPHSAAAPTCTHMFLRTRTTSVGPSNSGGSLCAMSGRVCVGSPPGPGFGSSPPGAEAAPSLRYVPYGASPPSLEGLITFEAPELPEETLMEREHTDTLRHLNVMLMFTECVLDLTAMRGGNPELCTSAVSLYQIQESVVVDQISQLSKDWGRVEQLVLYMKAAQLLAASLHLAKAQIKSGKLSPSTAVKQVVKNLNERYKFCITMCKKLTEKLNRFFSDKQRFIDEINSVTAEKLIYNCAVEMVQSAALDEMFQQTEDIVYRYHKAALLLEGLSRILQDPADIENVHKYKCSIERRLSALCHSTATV
Sequence of Serine/threonine-protein kinase LATS2 (Homo sapiens) (Q9NRM7 whole entry): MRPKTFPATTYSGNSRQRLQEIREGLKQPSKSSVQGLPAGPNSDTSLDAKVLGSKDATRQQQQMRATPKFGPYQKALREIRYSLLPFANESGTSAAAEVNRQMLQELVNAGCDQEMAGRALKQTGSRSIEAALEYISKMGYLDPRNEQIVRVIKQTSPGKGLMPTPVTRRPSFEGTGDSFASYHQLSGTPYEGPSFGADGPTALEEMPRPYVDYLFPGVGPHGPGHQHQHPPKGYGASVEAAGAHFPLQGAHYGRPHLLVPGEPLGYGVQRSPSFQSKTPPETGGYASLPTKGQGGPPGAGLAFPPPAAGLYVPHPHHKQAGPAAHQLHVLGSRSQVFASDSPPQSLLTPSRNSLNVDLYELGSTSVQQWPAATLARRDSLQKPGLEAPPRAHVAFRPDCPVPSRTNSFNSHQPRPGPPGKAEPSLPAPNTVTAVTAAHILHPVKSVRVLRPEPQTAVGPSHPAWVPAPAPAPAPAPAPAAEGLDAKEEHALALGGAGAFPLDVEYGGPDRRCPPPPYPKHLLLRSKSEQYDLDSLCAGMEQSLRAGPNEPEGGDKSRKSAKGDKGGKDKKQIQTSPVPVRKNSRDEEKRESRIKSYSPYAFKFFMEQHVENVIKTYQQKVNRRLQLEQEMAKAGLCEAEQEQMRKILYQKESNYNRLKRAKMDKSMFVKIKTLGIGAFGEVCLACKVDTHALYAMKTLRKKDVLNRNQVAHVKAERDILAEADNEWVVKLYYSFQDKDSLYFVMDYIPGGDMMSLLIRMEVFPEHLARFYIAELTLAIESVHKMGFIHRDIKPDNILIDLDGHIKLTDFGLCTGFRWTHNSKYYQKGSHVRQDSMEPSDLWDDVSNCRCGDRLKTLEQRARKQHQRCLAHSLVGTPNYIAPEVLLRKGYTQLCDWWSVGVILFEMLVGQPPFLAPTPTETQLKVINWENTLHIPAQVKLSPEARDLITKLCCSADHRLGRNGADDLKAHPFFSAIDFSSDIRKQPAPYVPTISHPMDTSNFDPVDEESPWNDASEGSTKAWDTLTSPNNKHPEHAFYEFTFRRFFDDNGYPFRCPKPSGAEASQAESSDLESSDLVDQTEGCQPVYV

Molecule `CCOc1cc(N2CCC(O)CC2)ccc1Nc1ncc2c(n1)N(C)c1ccccc1C(=O)N2C` has an IC50 [1] of over 50 µM, an IC50 [2] of over 50 µM and an IC50 [3] of over 50 µM. The IC50 [4] was over 50 µM, the IC50 [5] was over 50 µM and the IC50 [6] was over 50 µM. For the same molecule, the IC50 [7] was over 50 µM, the IC50 [8] was over 50 µM and the inhibition [9] was 13.3%. For the same molecule, the inhibition [10] was 9.1%, the inhibition [11] was 5.4% and the inhibition [12] was -4.8%. It also gave an inhibition [13] of -6.5%, an inhibition [14] of -4% and an inhibition at 2 µM [15] of 12.7%. For the same molecule, the inhibition at 10 µM [16] was -10.6%, the inhibition [17] was -9.6% and the inhibition [18] was -2.9%.
